Active and inactive are the calls of the source. The calls are words filed in the database; no cut-off is given here. Square brackets hold non-standard residues; d marks the D form. Peptide text beside a SMILES is read from it. * marks the point of attachment. d(tBuAla) = CC(C)(C)C[C@@H](N)C(=O)O; d(aThr) = C[C@@H](O)[C@@H](N)C(=O)O; dCha = N[C@H](CC1CCCCC1)C(=O)O; dChg = N[C@@H](C(=O)O)C1CCCCC1; dPen = CC(C)(S)[C@@H](N)C(=O)O; dPhg = N[C@@H](C(=O)O)c1ccccc1; dNva = CCC[C@@H](N)C(=O)O; tBu = CC(C)(C)*
Biological target: T1, Neuropeptide S receptor (Mus musculus, UniProt Q8BZP8)
T1 sequence (Q8BZP8 whole entry): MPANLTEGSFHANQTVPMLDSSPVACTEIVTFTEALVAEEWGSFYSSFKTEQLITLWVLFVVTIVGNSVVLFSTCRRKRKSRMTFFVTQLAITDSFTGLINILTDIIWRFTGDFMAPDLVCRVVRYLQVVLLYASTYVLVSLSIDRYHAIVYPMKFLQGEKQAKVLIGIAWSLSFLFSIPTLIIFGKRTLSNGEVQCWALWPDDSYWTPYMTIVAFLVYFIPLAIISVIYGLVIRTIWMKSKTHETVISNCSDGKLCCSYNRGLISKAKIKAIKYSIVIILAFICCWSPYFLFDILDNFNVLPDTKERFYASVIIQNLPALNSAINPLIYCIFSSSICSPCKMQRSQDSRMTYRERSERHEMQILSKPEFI
Assay: Agonist activity at mouse NPSR expressed in HEK293 cells by calcium mobilization assay
Assay type: functional, cell-based
Details: not given
In short: (§1)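 HEK293 cells stably expressing mouse NPSR; intracellular calcium mobilization measured after peptide addition, concentration-response curves giving pEC50 and Emax as % over basal. Mean of at least four separate experiments performed in duplicate.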

Row | EC50 | Molecule
1 | 0.794 µM | CSCC[C@H](NC(=O)CNC(=O)[C@@H](NC(=O)CNC(=O)[C@@H](NC(=O)[C@H](NC(=O)[C@H](CC(N)=O)NC(=O)[C@H](CCCNC(=N)N)NC(=O)[C@H](Cc1ccccc1)NC(=O)[C@@H](N)CO)[C@H](C)O)C(C)C)[C@@H](C)O)C(=O)N[C@@H](CCCCN)C(=O)N[C@@H](CCCCN)C(=O)N[C@H](C(=O)N[C@@H](CO)C(=O)N[C@@H](Cc1ccccc1)C(=O)N[C@@H](CCC(N)=O)C(=O)N[C@@H](CCCNC(=N)N)C(=O)N[C@@H](C)C(=O)N[C@@H](CCCCN)C(=O)O)[C@@H](C)O (H-SFRN[dT]VGTGMKKTSFQRAK-OH)
2 | 1.66 µM | CSCC[C@H](NC(=O)CNC(=O)[C@@H](NC(=O)CNC(=O)[C@@H](NC(=O)[C@@H](CC(C)(C)C)NC(=O)[C@H](CC(N)=O)NC(=O)[C@H](CCCN=C(N)N)NC(=O)[C@H](Cc1ccccc1)NC(=O)[C@@H](N)CO)C(C)C)[C@@H](C)O)C(=O)N[C@@H](CCCCN)C(=O)N[C@@H](CCCCN)C(=O)N[C@H](C(=O)N[C@@H](CO)C(=O)N[C@@H](Cc1ccccc1)C(=O)N[C@@H](CCC(N)=O)C(=O)N[C@@H](CCCN=C(N)N)C(=O)N[C@@H](C)C(=O)N[C@@H](CCCCN)C(=O)O)[C@@H](C)O (H-SFRN[d(tBuAla)]VGTGMKKTSFQRAK-OH)
3 | 0.00479 µM | H-SFRNGVGTGMKKTSFQRAKS-OH [NEUROPEPTIDE S]
4 | 0.661 µM | CSCC[C@H](NC(=O)CNC(=O)[C@@H](NC(=O)CNC(=O)[C@@H](NC(=O)[C@H](NC(=O)[C@H](CC(N)=O)NC(=O)[C@H](CCCN=C(N)N)NC(=O)[C@H](Cc1ccccc1)NC(=O)[C@@H](N)CO)c1ccccc1)C(C)C)[C@@H](C)O)C(=O)N[C@@H](CCCCN)C(=O)N[C@@H](CCCCN)C(=O)N[C@H](C(=O)N[C@@H](CO)C(=O)N[C@@H](Cc1ccccc1)C(=O)N[C@@H](CCC(N)=O)C(=O)N[C@@H](CCCN=C(N)N)C(=O)N[C@@H](C)C(=O)N[C@@H](CCCCN)C(=O)O)[C@@H](C)O (H-SFRN[dPhg]VGTGMKKTSFQRAK-OH)
5 | 2.69 µM | CCC[C@@H](NC(=O)[C@H](CC(N)=O)NC(=O)[C@H](CCCN=C(N)N)NC(=O)[C@H](Cc1ccccc1)NC(=O)[C@@H](N)CO)C(=O)N[C@H](C(=O)NCC(=O)N[C@H](C(=O)NCC(=O)N[C@@H](CCSC)C(=O)N[C@@H](CCCCN)C(=O)N[C@@H](CCCCN)C(=O)N[C@H](C(=O)N[C@@H](CO)C(=O)N[C@@H](Cc1ccccc1)C(=O)N[C@@H](CCC(N)=O)C(=O)N[C@@H](CCCN=C(N)N)C(=O)N[C@@H](C)C(=O)N[C@@H](CCCCN)C(=O)O)[C@@H](C)O)[C@@H](C)O)C(C)C (H-SFRN[dNva]VGTGMKKTSFQRAK-OH)

Biological target: T2, Neuropeptide S receptor (Mus musculus) (UniProt Q8BZP8)
T2 sequence (whole entry): T1 sequence (Q8BZP8 whole entry)
Assay: Agonist activity at mouse NPSR expressed in HEK293 cells up to 10 uM by calcium mobilization assay
Assay type: functional, cell-based
Details: not given
In short: as §1

Row | Emax | Molecule
6 | inactive | CC[C@H](C)C(NC(=O)[C@H](CC(N)=O)NC(=O)[C@H](CCCNC(=N)N)NC(=O)[C@H](Cc1ccccc1)NC(=O)[C@@H](N)CO)C(=O)N[C@H](C(=O)NCC(=O)N[C@H](C(=O)NCC(=O)N[C@@H](CCSC)C(=O)N[C@@H](CCCCN)C(=O)N[C@@H](CCCCN)C(=O)N[C@H](C(=O)N[C@@H](CO)C(=O)N[C@@H](Cc1ccccc1)C(=O)N[C@@H](CCC(N)=O)C(=O)N[C@@H](CCCNC(=N)N)C(=O)N[C@@H](C)C(=O)N[C@@H](CCCCN)C(=O)O)[C@@H](C)O)[C@@H](C)O)C(C)C (single isomer, unassigned)
7 | inactive | CSCC[C@H](NC(=O)CNC(=O)[C@@H](NC(=O)CNC(=O)[C@@H](NC(=O)[C@H](NC(=O)[C@H](CC(N)=O)NC(=O)[C@H](CCCNC(=N)N)NC(=O)[C@H](Cc1ccccc1)NC(=O)[C@@H](N)CO)[C@@H](C)O)C(C)C)[C@@H](C)O)C(=O)N[C@@H](CCCCN)C(=O)N[C@@H](CCCCN)C(=O)N[C@H](C(=O)N[C@@H](CO)C(=O)N[C@@H](Cc1ccccc1)C(=O)N[C@@H](CCC(N)=O)C(=O)N[C@@H](CCCNC(=N)N)C(=O)N[C@@H](C)C(=O)N[C@@H](CCCCN)C(=O)O)[C@@H](C)O (H-SFRN[d(aThr)]VGTGMKKTSFQRAK-OH)
8 | inactive | CC[C@@H](C)[C@@H](NC(=O)[C@H](CC(N)=O)NC(=O)[C@H](CCCNC(=N)N)NC(=O)[C@H](Cc1ccccc1)NC(=O)[C@@H](N)CO)C(=O)N[C@H](C(=O)NCC(=O)N[C@H](C(=O)NCC(=O)N[C@@H](CCSC)C(=O)N[C@@H](CCCCN)C(=O)N[C@@H](CCCCN)C(=O)N[C@H](C(=O)N[C@@H](CO)C(=O)N[C@@H](Cc1ccccc1)C(=O)N[C@@H](CCC(N)=O)C(=O)N[C@@H](CCCNC(=N)N)C(=O)N[C@@H](C)C(=O)N[C@@H](CCCCN)C(=O)O)[C@@H](C)O)[C@@H](C)O)C(C)C (H-SFRN[dI]VGTGMKKTSFQRAK-OH)
9 | inactive | CSCC[C@H](NC(=O)CNC(=O)[C@@H](NC(=O)CNC(=O)[C@@H](NC(=O)[C@@H](CC1CCCCC1)NC(=O)[C@H](CC(N)=O)NC(=O)[C@H](CCCNC(=N)N)NC(=O)[C@H](Cc1ccccc1)NC(=O)[C@@H](N)CO)C(C)C)[C@@H](C)O)C(=O)N[C@@H](CCCCN)C(=O)N[C@@H](CCCCN)C(=O)N[C@H](C(=O)N[C@@H](CO)C(=O)N[C@@H](Cc1ccccc1)C(=O)N[C@@H](CCC(N)=O)C(=O)N[C@@H](CCCNC(=N)N)C(=O)N[C@@H](C)C(=O)N[C@@H](CCCCN)C(=O)O)[C@@H](C)O (H-SFRN[dCha]VGTGMKKTSFQRAK-OH)
10 | inactive | CSCC[C@H](NC(=O)CNC(=O)[C@@H](NC(=O)CNC(=O)[C@@H](NC(=O)[C@H](NC(=O)[C@H](CC(N)=O)NC(=O)[C@H](CCCNC(=N)N)NC(=O)[C@H](Cc1ccccc1)NC(=O)[C@@H](N)CO)C(C)C)C(C)C)[C@@H](C)O)C(=O)N[C@@H](CCCCN)C(=O)N[C@@H](CCCCN)C(=O)N[C@H](C(=O)N[C@@H](CO)C(=O)N[C@@H](Cc1ccccc1)C(=O)N[C@@H](CCC(N)=O)C(=O)N[C@@H](CCCNC(=N)N)C(=O)N[C@@H](C)C(=O)N[C@@H](CCCCN)C(=O)N[C@@H](CO)C(=O)O)[C@@H](C)O (H-SFRN[dV]VGTGMKKTSFQRAKS-OH)
11 | inactive | CSCC[C@H](NC(=O)CNC(=O)[C@@H](NC(=O)CNC(=O)[C@@H](NC(=O)[C@H](NC(=O)[C@H](CC(N)=O)NC(=O)[C@H](CCCNC(=N)N)NC(=O)[C@H](Cc1ccccc1)NC(=O)[C@@H](N)CO)C1CCCCC1)C(C)C)[C@@H](C)O)C(=O)N[C@@H](CCCCN)C(=O)N[C@@H](CCCCN)C(=O)N[C@H](C(=O)N[C@@H](CO)C(=O)N[C@@H](Cc1ccccc1)C(=O)N[C@@H](CCC(N)=O)C(=O)N[C@@H](CCCNC(=N)N)C(=O)N[C@@H](C)C(=O)N[C@@H](CCCCN)C(=O)O)[C@@H](C)O (H-SFRN[dChg]VGTGMKKTSFQRAK-OH)
12 | inactive | CSCC[C@H](NC(=O)CNC(=O)[C@@H](NC(=O)CNC(=O)[C@@H](NC(=O)[C@H](NC(=O)[C@H](CC(N)=O)NC(=O)[C@H](CCCNC(=N)N)NC(=O)[C@H](Cc1ccccc1)NC(=O)[C@@H](N)CO)C(C)(C)S)C(C)C)[C@@H](C)O)C(=O)N[C@@H](CCCCN)C(=O)N[C@@H](CCCCN)C(=O)N[C@H](C(=O)N[C@@H](CO)C(=O)N[C@@H](Cc1ccccc1)C(=O)N[C@@H](CCC(N)=O)C(=O)N[C@@H](CCCNC(=N)N)C(=O)N[C@@H](C)C(=O)N[C@@H](CCCCN)C(=O)O)[C@@H](C)O (H-SFRN[dPen]VGTGMKKTSFQRAK-OH)

Biological target: T2, Neuropeptide S receptor (Mus musculus)
Assay: Antagonist activity at mouse NPSR expressed in HEK293 cells assessed as inhibition of NPS-induced response
Assay type: functional, cell-based
Details: not given
In short: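 HEK293 cells stably expressing mouse NPSR, calcium mobilization. Inhibition response curves to test peptides against 30 nM NPS, run at 37 °C with three up-and-down mixing cycles right after antagonist injection to aid diffusion. Mean of at least four separate experiments performed in duplicate.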

Row | pKb | Molecule
13 | 6.54 | CSCC[C@H](NC(=O)CNC(=O)[C@@H](NC(=O)CNC(=O)[C@@H](NC(=O)[C@H](NC(=O)[C@H](CC(N)=O)NC(=O)[C@H](CCCNC(=N)N)NC(=O)[C@H](Cc1ccccc1)NC(=O)[C@@H](N)CO)C(C)C)C(C)C)[C@@H](C)O)C(=O)N[C@@H](CCCCN)C(=O)N[C@@H](CCCCN)C(=O)N[C@H](C(=O)N[C@@H](CO)C(=O)N[C@@H](Cc1ccccc1)C(=O)N[C@@H](CCC(N)=O)C(=O)N[C@@H](CCCNC(=N)N)C(=O)N[C@@H](C)C(=O)N[C@@H](CCCCN)C(=O)N[C@@H](CO)C(=O)O)[C@@H](C)O (H-SFRN[dV]VGTGMKKTSFQRAKS-OH)
14 | 6.5 | CSCC[C@H](NC(=O)CNC(=O)[C@@H](NC(=O)CNC(=O)[C@@H](NC(=O)[C@@H](CSC(C)(C)C)NC(=O)[C@H](CC(N)=O)NC(=O)[C@H](CCCNC(=N)N)NC(=O)[C@H](Cc1ccccc1)NC(=O)[C@@H](N)CO)C(C)C)[C@@H](C)O)C(=O)N[C@@H](CCCCN)C(=O)N[C@@H](CCCCN)C(=O)N[C@H](C(=O)N[C@@H](CO)C(=O)N[C@@H](Cc1ccccc1)C(=O)N[C@@H](CCC(N)=O)C(=O)N[C@@H](CCCNC(=N)N)C(=O)N[C@@H](C)C(=O)N[C@@H](CCCCN)C(=O)N[C@@H](CO)C(=O)O)[C@@H](C)O (H-SFRN[dC](tBu)VGTGMKKTSFQRAKS-OH)

Biological target: T3, Neuropeptide S receptor (Homo sapiens) (UniProt Q6W5P4)
T3 sequence (whole entry): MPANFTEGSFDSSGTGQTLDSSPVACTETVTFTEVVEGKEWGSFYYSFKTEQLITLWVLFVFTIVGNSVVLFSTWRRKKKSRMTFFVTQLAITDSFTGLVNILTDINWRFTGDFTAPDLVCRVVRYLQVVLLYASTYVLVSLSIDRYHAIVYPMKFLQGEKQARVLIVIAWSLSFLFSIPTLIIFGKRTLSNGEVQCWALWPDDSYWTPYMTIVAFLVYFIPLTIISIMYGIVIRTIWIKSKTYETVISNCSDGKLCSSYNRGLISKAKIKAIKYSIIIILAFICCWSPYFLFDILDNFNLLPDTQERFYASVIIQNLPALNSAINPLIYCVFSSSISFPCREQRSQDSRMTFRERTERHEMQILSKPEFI
Details: HEK293

Row | Molecule | pKb
15 | O=C(NCc1ccc(F)cc1)N1CCN2C(=O)OC(c3ccccc3)(c3ccccc3)C2C1 (stereo not given) | 7.5

— ChEMBL document CHEMBL1136992, “Further studies at neuropeptide s position 5: discovery of novel neuropeptide S receptor antagonists” (J Med Chem, 2009)
